This is a sample that favours compounds with a hit; in the whole collection about 1.8% have one here.
M4 ag = agonists of human muscarinic M4 receptor (CHRM4). P08173. CHO-K1 hM4/Gqi5, Fluo-8 calcium fluorescence; vehicle 0%, full acetylcholine response 100%. activation, % at 3 µM. 360,000 compounds, 0.14% hits;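 active = activation above the run mean over all test wells plus 3 SD, cut at about 32% in these data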;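 note: peak over basal fluorescence ratio per well then scaled between controls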
M5 antag = antagonists of human muscarinic M5 receptor (CHRM5). P08912. CHO-hM5 cells, Fluo-8 calcium fluorescence, ACh EC80. inhibition, % at 3 µM. 360,000 compounds, 0.59% hits. AID 624040;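 active = inhibition above a per-plate cutoff, the mean of that plate's test compounds plus 3 SD, cut at about 27% in these data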
Target sequence (P08912 whole entry, looked up): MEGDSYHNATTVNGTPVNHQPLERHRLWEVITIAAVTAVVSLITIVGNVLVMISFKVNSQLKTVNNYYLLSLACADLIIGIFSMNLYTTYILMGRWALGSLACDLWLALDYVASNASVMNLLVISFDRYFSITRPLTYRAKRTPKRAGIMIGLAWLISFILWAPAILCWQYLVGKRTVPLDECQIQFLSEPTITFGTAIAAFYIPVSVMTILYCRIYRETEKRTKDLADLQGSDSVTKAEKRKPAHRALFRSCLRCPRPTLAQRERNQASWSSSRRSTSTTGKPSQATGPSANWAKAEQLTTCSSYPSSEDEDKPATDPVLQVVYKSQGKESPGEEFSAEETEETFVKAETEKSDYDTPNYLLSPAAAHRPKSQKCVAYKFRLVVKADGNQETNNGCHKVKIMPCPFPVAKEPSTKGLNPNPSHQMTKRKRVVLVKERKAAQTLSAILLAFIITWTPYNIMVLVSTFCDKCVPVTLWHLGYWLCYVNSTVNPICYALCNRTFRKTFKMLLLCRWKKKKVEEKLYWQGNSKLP
CHRM4 PAM = positive allosteric modulators of human muscarinic M4 receptor | CHO-K1 hM4/Gqi5, Fluo-8 calcium fluorescence, ACh EC20; 0% = ACh EC20, 100% = maximal ACh | 360,000 compounds, 0.4% hits | activation, % at 3 µM | P08173;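 active = activation above its plate's cutoff, the mean activation of sample wells plus 3 SD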
CHRM5 PAM = CHRM5 positive allosteric modulation; activation, % at 3 µM; AID 624038; 360,000 compounds, 0.3% hits; P08912; CHO-K1 hM5, Fluo-8 calcium, ACh EC20 PAM; 0% = ACh EC20, 100% = ACh EC100;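 active = activation above the run cutoff, the mean activation of all test compounds plus 3 SD, cut at about 18% in these data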
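Assay system – human M5 receptor in CHO-K1 cells · Read-out – % activation, ACh-normalized · Technique – Fluo-8 calcium fluorescence · Dosing – single-point, 3 µM nominal · Incubation – Fluo-8 loading 80 min at 37 °C plus 30 min room temperature · Repeats – singlicate, one well per test compound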
CHRM5 agonist = CHRM5 agonism in calcium assay. CHO-K1 hM5 cells, Fluo-8 calcium fluorescence; 0% DMSO wells, 100% maximal acetylcholine response. activation, % at 3 µM. 360,000 compounds, 0.19% hits;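 active = activation above the run's mean over test compounds plus 3 SD, cut at about 23% in these data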;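 note: signal is peak over basal fluorescence ratio across the kinetic read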
M4 antag = blocks acetylcholine activation of human M4 receptor. inhibition, % at 3 µM. 360,000 compounds, 0.73% hits. CHO-hM4 cells, ACh EC80, Fluo-8 calcium fluorescence. P08173;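 active = inhibition above its plate's cutoff, the mean inhibition of sample wells plus 3 SD, cut at about 27% in these data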
Of the large screens only hits and unclear results are named; the others gave an inactive call.

O=C(c1ccco1)N1CCN(Cc2cc(=O)c(OCc3ccc([N+](=O)[O-])cc3)co2)CC1	M4 antag 31
CC(=O)N1c2ccc(S(=O)(=O)N3CCC(C(=O)NCCc4ccc(Cl)cc4)CC3)cc2CC1C (stereo not given)	none
Nc1ncnc2c1ncn2C1CCCO1 (stereo not given)	CHRM5 agonist 28
CCOC(=O)c1c(C)nsc1NC(=O)C1CCCCC1	CHRM4 PAM 14
CCCS(=O)(=O)N1CCC(C(=O)N2CCCC2)CC1	CHRM5 PAM 21
CCSc1nsc(NC(=O)Nc2ccccc2F)n1	none
CNCCCN1c2ccccc2CCc2ccccc21	M5 antag 84.6, M4 antag 36.1
O=C(O)CCSc1ccccn1	none
CCN(Cc1ccncc1)C(=O)C(CO)c1ccccc1 (stereo not given)	M5 antag 87.5, M4 antag 88.5
COc1cccc(CN(C)C(=O)c2cc(COc3ccc4ncccc4c3)on2)c1	M5 antag 40.2, M4 antag 33.7
COc1ccccc1Nc1nc(-c2ccc3c(c2)NC(=O)CO3)cs1	none
C=CCC[C@H](Cc1ccc(F)cc1)C(=O)OC[C@@H](Cc1c[nH]c2ccccc12)NC(=O)[C@H](CC=C)CC(=O)N(CCO)Cc1ccccc1	M4 antag 45
O=C(c1ccccc1)N1N=C(c2ccc(F)cc2)CC1(O)C(F)(F)F (stereo not given)	none
C=CCSC1=C(C#N)C(c2ccccc2Cl)C(C(=O)c2cccs2)C(O)(C(F)(F)F)N1 (stereo not given)	M5 antag 27.4
CCCCNC(=O)C1(C)CCCCN1C(=O)c1ccc2c(c1)C(C)(C)CCC2(C)C (stereo not given)	none
CCCCCCCCCCCCCCCC[n+]1cccc2ccccc21	M5 antag 63.5, M4 antag 51.6
NC(=O)c1ccsc1NC(=O)COC(=O)CNC(=O)c1ccc(Cl)cc1	none
CCCNS(=O)(=O)c1ccc(CCC(=O)Nc2cc(Cl)ccc2Oc2ccccc2)cc1	M5 antag 29.3, M4 antag 42.9
S=c1[nH]nc(-c2cccnc2)n1C1CCCCC1	CHRM4 PAM 25.8
COC(=O)c1cc(NC(=O)COC(=O)C2COc3ccccc3O2)cc(C(=O)OC)c1 (stereo not given)	none
COC(=O)c1ccc(N)cc1O	CHRM5 PAM 22.5
CC1(C)O[C@@H]2C[C@H]3[C@@H]4CCC5=CC(=O)C=C[C@]5(C)[C@@]4(F)[C@@H](O)C[C@]3(C)[C@]2(C(=O)CO)O1	M4 antag 46
O=c1cc2c(nn1Cc1cccc(Cl)c1)-c1ccccc1CC2	none
CC(=O)NCCCc1nc2ccccc2n1Cc1ccccc1C	M4 antag 27
COc1ccc(F)cc1CSc1nnnn1-c1ccc(O)cc1	none
CCCCc1nnc(NC(=O)C23CC4CC(CC(NC(C)=O)(C4)C2)C3)s1	M5 antag 33
Cc1ccc(O)c(C(=O)c2cnc(/N=C(\N)N(C)C)nc2)c1	M4 antag 38
CNC(=O)C12CCC(C)(c3nc4cc(C)c(C)cc4nc31)C2(C)C (stereo not given)	none
C(=C\c1ccccc1)/CN1CCN(C(c2ccnc3ccccc23)c2nnnn2-c2ccc3c(c2)OCCO3)CC1 (stereo not given)	none
Cc1ccc(C)c(NC(=O)C(c2ccccc2)N2CCN(CC(=O)N3CCOCC3)CC2)c1 (stereo not given)	none
COc1cc(OC)c(NC(=O)c2cc3ccccc3cc2O)cc1Cl	none
CCOC(=O)Cn1cc(C(=O)C(=O)N2CCOCC2)c2ccccc21	none
COc1ccc(CNC(=O)c2ccc(Cl)c(S(=O)(=O)N3CCOCC3)c2)cc1OC	none
O=C(CC1NCCNC1=O)Nc1ccccc1 (stereo not given)	none
COc1ccc(N(CC(=O)NCc2cccs2)S(=O)(=O)c2ccc(F)cc2)cc1	none
Cn1c(N=Nc2ccc(N3CCOCC3)cc2)[n+](C)c2ccccc21	none
CC1CCCCN1C(=O)CSc1nnc(-c2ccco2)n1CC1CCCO1 (stereo not given)	CHRM4 PAM 30
Cc1c(C(=O)N2CCN(c3ccccn3)CC2)oc2c1C(=O)CC(C)(C)C2	none
CCOC(=O)Cn1c(=N)n(CCOc2ccc3ccccc3c2)c2ccccc21	M4 ag 39
Nc1nc(-c2ccc3c(c2)OCCO3)c(CC(=O)O)s1	none
Cc1cc(C)c2c(=O)n(CC(=O)Nc3ccc(Cl)cc3)sc2n1	M4 ag 61, M4 antag 31
CC(C)(C)OC(=O)NCc1ccc(CNC(=O)c2nc[nH]c2C(=O)N2CCc3ccccc3C2)cc1	none
COc1ccc(CC(N)c2csc(Nc3nncc4ccccc34)n2)cc1 (stereo not given)	none
O=C(COC(=O)C1CCC1)Nc1ccc(OC(F)F)cc1	none
COC(=O)c1ccc(C2SCC(=O)N2Cc2ccccc2)cc1 (stereo not given)	none
O=C(Nc1ccccc1Cl)c1cc(S(=O)(=O)N2CCCC(C(=O)O)C2)ccc1F (stereo not given)	CHRM4 PAM 51
Nc1ncnc2c1ncn2[C@@H]1O[C@H](CNCc2ccccc2OCC(=O)N2CCCCC2)[C@@H](O)[C@H]1O	none
CC(=O)c1cccc(NC(=O)c2cc(-c3cccs3)on2)c1	CHRM4 PAM 16
Cc1ccccc1S(=O)(=O)c1c(C)cc(C)n(C(C)C)c1=O	CHRM5 PAM 22
COc1ccc(-c2cc3nc(NCC4CCCCC4)n(C)c(=O)c3s2)cc1OC	none
Cc1ccccc1OCCCN1C(=O)C(=O)c2cccc(C)c21	CHRM5 agonist 26
COc1ccc2sc(-c3ccc(S(C)(=O)=O)cc3)c(C(=O)NCCc3c[nH]c4ccccc34)c2c1	M4 antag 34
N#Cc1ccccc1OCC(=O)N1CC(=O)Nc2ccccc21	none
CCS(=O)(=O)C1=NSC2=NC(=O)/C(=C\c3ccc(OS(=O)(=O)c4ccccc4)c(OC)c3)C(=N)N21	CHRM5 PAM 29
CCOC1=C2[C@@H](CN(S(=O)(=O)c3ccccc3C)[C@H]2c2ccc(Cl)cc2)[C@H]2C(=O)NC(=O)[C@H]2C1	M4 antag 43
Cc1noc(C)c1C(=O)Nc1ccc(S(=O)(=O)N2CCC(C)CC2)cc1	none
COc1ccc(C(=O)OCC(=O)NCCCc2ccccc2)c(OC)c1	none
CC1CCCN(S(=O)(=O)c2ccc(Br)s2)C1 (stereo not given)	none
Cc1ccc(NC(=S)NC2CCSc3ccccc32)cc1 (stereo not given)	M5 antag 49, M4 antag 75
COc1cccc(C(=O)N/N=C2/SCC(=O)N2CCc2ccc(OC)c(OC)c2)c1	none
CC(O)c1nc2ccccc2n1C/C=C/c1ccccc1 (stereo not given)	none
O=C(O)Cn1c(C(F)(F)F)nc2ccccc21	M4 antag 32
c1ccc2c(CCNc3ncnc4nc[nH]c34)cccc2c1	M5 antag 33, M4 antag 29

Source: PubChem (The Scripps Research Institute Molecular Screening Center)
